Data published in ChEMBL document CHEMBL1800061 (J Med Chem, 2010).

Legend:
MCF7 = assay: Antiproliferative activity against human MCF7 cells after 72 hrs by sulforhodamine B assay; type: functional; conditions: MCF7, 72 h
Method in brief: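 Cell lines were grown in DMEM with 10% FCS and treated with increasing concentrations for 72 h. Growth was read by sulforhodamine B staining and GI50 was derived. Values are means of at least three replicates with SD.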

[1] = AUC (0 to last) in mouse at 10 mg/kg, iv; type: ADME, organism-based; parameters: time 0 - last, dose 10 mg/kg, route intravenous; conditions: plasma
Method in brief: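 Mice given 10 mg/kg by the ip, iv or oral route. Plasma levels were measured at 8 time points, with 3 animals per route for po and iv. Parameters came from a noncompartmental model. AUCINF was extrapolated to infinity, and bioavailability was calculated from AUCINF. The terminal slope used 3 points.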

[2] = target: Serine/threonine-protein kinase Nek2 (Homo sapiens) (UniProt P51955); assay: Inhibition of NEK2a assessed as residual enzyme activity at 10 uM
[3] = target: Tyrosine-protein kinase SYK (Homo sapiens) (UniProt P43405); assay: Inhibition of SYK assessed as residual enzyme activity at 10 uM
[4] = target: Insulin receptor-related protein (Homo sapiens, UniProt P14616); assay: Inhibition of IRR
Sequence of Insulin receptor-related protein (P14616 27-742 limits assumed): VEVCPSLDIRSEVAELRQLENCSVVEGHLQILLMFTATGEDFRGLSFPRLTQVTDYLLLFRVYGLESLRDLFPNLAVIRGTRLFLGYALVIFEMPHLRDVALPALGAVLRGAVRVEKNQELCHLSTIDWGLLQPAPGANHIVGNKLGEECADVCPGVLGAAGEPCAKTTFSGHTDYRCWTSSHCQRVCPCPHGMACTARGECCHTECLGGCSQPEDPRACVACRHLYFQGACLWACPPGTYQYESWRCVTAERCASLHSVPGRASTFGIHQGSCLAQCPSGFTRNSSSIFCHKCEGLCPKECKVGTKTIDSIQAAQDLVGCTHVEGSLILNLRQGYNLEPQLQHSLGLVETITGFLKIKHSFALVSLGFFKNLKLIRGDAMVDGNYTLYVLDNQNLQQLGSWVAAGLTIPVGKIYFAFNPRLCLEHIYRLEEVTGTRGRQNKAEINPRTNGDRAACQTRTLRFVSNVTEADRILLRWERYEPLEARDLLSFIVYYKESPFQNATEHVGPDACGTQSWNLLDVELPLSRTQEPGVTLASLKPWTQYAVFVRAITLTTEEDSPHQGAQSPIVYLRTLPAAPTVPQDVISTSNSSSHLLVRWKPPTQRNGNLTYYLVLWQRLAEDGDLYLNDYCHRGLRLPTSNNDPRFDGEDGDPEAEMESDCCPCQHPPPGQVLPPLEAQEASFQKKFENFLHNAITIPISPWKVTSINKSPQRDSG
Sequence of Insulin receptor-related protein (P14616 747-1297 limits assumed): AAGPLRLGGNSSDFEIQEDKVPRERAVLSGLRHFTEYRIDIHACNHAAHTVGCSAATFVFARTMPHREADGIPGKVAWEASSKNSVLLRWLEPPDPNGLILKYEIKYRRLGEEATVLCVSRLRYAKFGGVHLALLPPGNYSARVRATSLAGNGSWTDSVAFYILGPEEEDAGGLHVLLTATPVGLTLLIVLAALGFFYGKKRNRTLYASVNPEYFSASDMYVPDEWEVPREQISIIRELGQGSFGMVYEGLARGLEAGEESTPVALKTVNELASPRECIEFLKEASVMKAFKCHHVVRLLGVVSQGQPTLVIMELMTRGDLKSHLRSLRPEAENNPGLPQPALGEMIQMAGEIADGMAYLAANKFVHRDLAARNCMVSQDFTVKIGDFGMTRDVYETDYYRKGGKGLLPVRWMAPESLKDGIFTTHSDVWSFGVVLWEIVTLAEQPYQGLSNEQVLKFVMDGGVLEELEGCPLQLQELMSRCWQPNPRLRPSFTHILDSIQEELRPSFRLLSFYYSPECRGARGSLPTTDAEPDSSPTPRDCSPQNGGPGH

Sequence of Serine/threonine-protein kinase Nek2 (Homo sapiens) (P51955 whole entry): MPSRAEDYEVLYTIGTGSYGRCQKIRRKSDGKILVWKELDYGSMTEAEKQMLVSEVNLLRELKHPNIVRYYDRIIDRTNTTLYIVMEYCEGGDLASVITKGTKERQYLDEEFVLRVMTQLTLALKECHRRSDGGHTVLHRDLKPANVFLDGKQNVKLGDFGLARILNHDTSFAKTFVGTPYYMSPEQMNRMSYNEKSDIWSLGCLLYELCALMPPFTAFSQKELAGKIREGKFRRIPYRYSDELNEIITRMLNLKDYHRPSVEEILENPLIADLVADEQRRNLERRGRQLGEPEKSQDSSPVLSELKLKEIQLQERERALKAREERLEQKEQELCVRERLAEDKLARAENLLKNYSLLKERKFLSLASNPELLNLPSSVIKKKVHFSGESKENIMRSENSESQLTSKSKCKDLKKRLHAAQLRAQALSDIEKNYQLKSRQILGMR

## CC(C)c1cnn2c(NCc3ccccc3)cc(N[C@@H](CO)[C@H](O)CO)nc12
MCF7
  GI50: 300 nM
[1]
  AUC(0-t): 36200 ng·h/mL
[2]
  Activity: 102%
[3]
  Activity: 120%
[4]
  IC50: 1800 nM
